Experiment [1] addresses 3-phosphoinositide-dependent protein kinase 1 (Homo sapiens) (UniProt O15530). Description: Binding affinity to wild-type human full length PDPK1 (M1 to Q556 residues) expressed in bacterial expression system assessed as residual binding level at 1 uM by Kinomescan method relative to control. Summed up:
(§1)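 KinomeScan, an active site-directed competition binding panel of 468 kinases. The test compound was at 1 μM. The readout is remaining kinase binding as a percentage of the DMSO control. Scores above 35% were treated as weak binding and not listed.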

Experiment [2] concerns the target Serine/threonine-protein kinase 38 (Homo sapiens) (UniProt Q15208). Description: Binding affinity to wild-type human partial length NDR1 (N33 to E449 residues) expressed in mammalian expression system assessed as residual binding level at 1 uM by Kinomescan method relative to control. The essentials:
(§2)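 Active-site-directed competition binding panel of 468 kinases (KinomeScan), compound at 1 μM. The read-out is kinase remaining bound, given as a percentage of the DMSO control. […]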

The target in experiment [3] is Serine/threonine-protein kinase WNK2 (Homo sapiens) (UniProt Q9Y3S1). The experiment is described as follows: Binding affinity to wild-type human partial length WNK2 (V47 to D482 residues) expressed in mammalian expression system assessed as residual binding level at 1 uM by Kinomescan method relative to control. The essentials:
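Active site-directed competition binding panel (KinomeScan, 468 kinases). Test compound at 1 μM. Read-out is kinase binding remaining versus DMSO control, expressed as percent of control. Scores above 35% are treated as weak binding.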

Experiment [4] concerns the target Mitogen-activated protein kinase 15 (Homo sapiens) (UniProt Q8TD08). The experiment is described as follows: Binding affinity to wild-type human partial length ERK8 (M1 to P437 residues) expressed in bacterial expression system assessed as residual binding level at 1 uM by Kinomescan method relative to control.
Experiment [5] addresses Ribosomal protein S6 kinase alpha-3 (Homo sapiens) (UniProt P51812). Description: Binding affinity to wild-type human partial length C-terminal RSK2 kinase domain 2 (V402 to S715 residues) expressed in mammalian expression system assessed as residual binding level at 1 uM by Kinomescan method relative to control.
Experiment [6] deals with Dual specificity tyrosine-phosphorylation-regulated kinase 1B (Homo sapiens) (UniProt Q9Y463). The experiment is described as follows: Binding affinity to wild-type human full length DYRK1B (M1 to S629 residues) expressed in bacterial expression system assessed as residual binding level at 1 uM by Kinomescan method relative to control. Summed up:
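Active-site-directed KinomeScan competition binding panel covering 468 kinases, compound tested at 1 μM. Each readout is the kinase signal remaining with compound, expressed as a percentage of the DMSO control. […]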

Experiment [7] concerns Hepatocyte growth factor receptor (Homo sapiens), P08581 [Y1235D]. The experiment is described as follows: Binding affinity to human partial length MET Y1235D mutant (D1010 to S1367 residues) expressed in bacterial expression system assessed as residual binding level at 1 uM by Kinomescan method relative to control. Summed up:
(§3)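 KinomeScan active site-directed competition binding panel (468 kinases), compound tested at 1 μM. Result expressed as remaining kinase signal versus DMSO control (percent of control).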

Experiment [8] concerns Receptor-type tyrosine-protein kinase FLT3 (Homo sapiens), P36888 [UNDEFINED MUTATION]. Description: Binding affinity to human partial length FLT3 ITD mutant expressed in bacterial expression system assessed as residual binding level at 1 uM by Kinomescan method relative to control. Summed up: as §3
The target of experiment [9] is MAP kinase-interacting serine/threonine-protein kinase 1 (Homo sapiens) (UniProt Q9BUB5). Description: Binding affinity to wild-type human full length MKNK1 (M1 to L424 residues) expressed in mammalian expression system assessed as residual binding level at 1 uM by Kinomescan method relative to control. Summed up:
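Active-site-directed competition binding panel (KinomeScan) covering 468 kinases. Test agent was screened at 1 μM. The read-out is the remaining kinase signal expressed relative to a DMSO control. Scores above 35%, taken as weak binding, were not reported.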

The target in experiment [10] is Tyrosine-protein kinase JAK3 (Homo sapiens) (UniProt P52333). Description: Binding affinity to wild-type human partial length JAK3 JH1 catalytic domain (I781 to S1124 residues) expressed in mammalian expression system assessed as residual binding level at 1 uM by Kinomescan method relative to control. The essentials: as §2
Experiment [11] has as its system Receptor-type tyrosine-protein kinase FLT3 (Homo sapiens), P36888 [D835Y]. Description: Binding affinity to human partial length FLT3 D835Y mutant (Q580 to Y969 residues) expressed in bacterial expression system assessed as residual binding level at 1 uM by Kinomescan method relative to control. Summed up:
as §3

Experiment [12] addresses RAC-alpha serine/threonine-protein kinase (Homo sapiens) (UniProt P31749). Description: Binding affinity to wild-type human partial length AKT1 expressed in bacterial expression system assessed as residual binding level at 1 uM by Kinomescan method relative to control.
Experiment [13] concerns the target Ribosomal protein S6 kinase alpha-3 (Homo sapiens) (UniProt P51812). Description: Binding affinity to wild-type human partial length N- terminal RSK2 kinase domain 1 (M1 to D394 residues) expressed in mammalian expression system assessed as residual binding level at 1 uM by Kinomescan method relative to control.
A further experiment concerns Mus musculus. The experiment is described as follows: In vivo inhibition of SRC in C57B6 mouse assessed as blocking of SRC pulldown at 5 mg/kg, ip measured after 2 to 4 hrs by Western blot analysis. In kind it is functional, organism-based. The essentials:
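Adult C57B6 mice, n = 2 per condition. Three intraperitoneal doses of 5 mg/kg, given every 12 h; vehicle is 5% DMSO/95% D5W. Spleens harvested 2 or 4 h after the last dose, homogenized and lysed in M-PER with protease/phosphatase inhibitors. Lysate incubated with 1 μM biotinylated probe TL13-68 overnight at 4 °C, streptavidin pulldown, SRC detected by Western blot.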

The target of experiment [14] is Interleukin-1 receptor-associated kinase 3 (Homo sapiens) (UniProt Q9Y616). Description: Binding affinity to wild-type human partial length IRAK3 (V147 to E596 residues) expressed in bacterial expression system assessed as residual binding level at 1 uM by Kinomescan method relative to control.
The target in experiment [15] is Cyclin-dependent kinase 18 (Homo sapiens) (UniProt Q07002). Description: Binding affinity to wild-type human full length PCTK3 (M3 to F474 residues) expressed in bacterial expression system assessed as residual binding level at 1 uM by Kinomescan method relative to control. The essentials: as §1
Experiment [16] addresses Ribosomal protein S6 kinase alpha-4 (Homo sapiens) (UniProt O75676). The experiment is described as follows: Binding affinity to wild-type human partial length N-terminal RPS6KA4 kinase domain 1 expressed in bacterial expression system assessed as residual binding level at 1 uM by Kinomescan method relative to control.
Experiment [17] addresses MAP kinase-interacting serine/threonine-protein kinase 2 (Homo sapiens) (UniProt Q9HBH9). The experiment is described as follows: Binding affinity to wild-type human partial length MKNK2 (G63 to S388 residues) expressed in mammalian expression system assessed as residual binding level at 1 uM by Kinomescan method relative to control. Summed up:
as §2

The target of experiment [18] is 5'-AMP-activated protein kinase catalytic subunit alpha-1 (Homo sapiens) (UniProt Q13131). The experiment is described as follows: Binding affinity to wild-type human partial length AMPK alpha1 (M1 to E306 residues) expressed in bacterial expression system assessed as residual binding level at 1 uM by Kinomescan method relative to control.

Active and inactive are the calls of the source. The calls are words filed in the database; no cut-off is given here.

Ribosomal protein S6 kinase alpha-3 (Homo sapiens), sequence (P51812 whole entry, the tested form may be a part): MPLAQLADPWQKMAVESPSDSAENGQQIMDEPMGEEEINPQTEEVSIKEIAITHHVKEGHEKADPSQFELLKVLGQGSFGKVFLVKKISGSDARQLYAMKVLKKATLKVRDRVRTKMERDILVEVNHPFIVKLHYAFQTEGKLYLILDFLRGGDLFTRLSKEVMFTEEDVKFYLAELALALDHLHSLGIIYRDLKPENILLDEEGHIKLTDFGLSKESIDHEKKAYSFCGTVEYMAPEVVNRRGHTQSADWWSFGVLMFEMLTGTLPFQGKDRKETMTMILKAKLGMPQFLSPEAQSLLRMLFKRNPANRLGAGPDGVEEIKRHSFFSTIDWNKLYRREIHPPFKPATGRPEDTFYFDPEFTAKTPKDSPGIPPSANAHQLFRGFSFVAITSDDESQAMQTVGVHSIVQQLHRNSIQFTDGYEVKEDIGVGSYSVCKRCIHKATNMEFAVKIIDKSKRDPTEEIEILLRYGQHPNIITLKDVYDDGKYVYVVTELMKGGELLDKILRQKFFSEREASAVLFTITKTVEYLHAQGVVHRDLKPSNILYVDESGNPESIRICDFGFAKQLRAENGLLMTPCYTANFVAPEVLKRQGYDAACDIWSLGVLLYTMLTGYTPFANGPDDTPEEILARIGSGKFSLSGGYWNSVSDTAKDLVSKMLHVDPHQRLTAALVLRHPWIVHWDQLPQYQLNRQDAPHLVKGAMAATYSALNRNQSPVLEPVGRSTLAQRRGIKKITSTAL
Cyclin-dependent kinase 18 (Homo sapiens), sequence (Q07002 whole entry, the tested form may be a part): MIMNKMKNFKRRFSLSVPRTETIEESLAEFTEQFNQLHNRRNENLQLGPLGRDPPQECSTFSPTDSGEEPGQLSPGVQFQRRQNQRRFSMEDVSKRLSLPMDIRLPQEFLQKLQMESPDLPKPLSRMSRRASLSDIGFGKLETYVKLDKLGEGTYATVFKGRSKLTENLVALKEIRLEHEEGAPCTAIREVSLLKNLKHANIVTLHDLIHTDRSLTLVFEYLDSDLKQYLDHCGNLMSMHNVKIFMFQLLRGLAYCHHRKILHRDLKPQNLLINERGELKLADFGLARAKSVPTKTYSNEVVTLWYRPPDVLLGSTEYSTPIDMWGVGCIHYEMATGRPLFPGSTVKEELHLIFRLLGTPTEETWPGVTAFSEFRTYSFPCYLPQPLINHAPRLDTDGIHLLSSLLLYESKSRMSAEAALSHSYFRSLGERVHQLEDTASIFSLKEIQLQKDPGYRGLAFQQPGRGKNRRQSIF
Mitogen-activated protein kinase 15 (Homo sapiens), sequence (Q8TD08 whole entry, the tested form may be a part): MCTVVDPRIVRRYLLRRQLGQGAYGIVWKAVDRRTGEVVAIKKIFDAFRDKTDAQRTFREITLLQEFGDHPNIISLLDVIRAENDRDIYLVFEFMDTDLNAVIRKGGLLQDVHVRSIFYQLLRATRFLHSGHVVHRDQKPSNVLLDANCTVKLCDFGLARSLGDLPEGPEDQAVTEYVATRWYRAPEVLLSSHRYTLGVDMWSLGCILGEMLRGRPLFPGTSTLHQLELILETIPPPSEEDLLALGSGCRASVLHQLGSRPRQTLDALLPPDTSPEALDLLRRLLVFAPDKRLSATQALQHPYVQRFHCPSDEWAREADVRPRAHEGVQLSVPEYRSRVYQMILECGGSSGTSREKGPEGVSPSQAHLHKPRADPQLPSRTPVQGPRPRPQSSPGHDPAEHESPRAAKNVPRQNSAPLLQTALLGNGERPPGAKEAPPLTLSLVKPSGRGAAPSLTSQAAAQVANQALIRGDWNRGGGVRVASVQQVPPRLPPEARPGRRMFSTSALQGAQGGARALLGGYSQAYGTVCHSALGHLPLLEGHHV
MAP kinase-interacting serine/threonine-protein kinase 2 (Homo sapiens), sequence (Q9HBH9 whole entry, looked up, the tested form may be a part): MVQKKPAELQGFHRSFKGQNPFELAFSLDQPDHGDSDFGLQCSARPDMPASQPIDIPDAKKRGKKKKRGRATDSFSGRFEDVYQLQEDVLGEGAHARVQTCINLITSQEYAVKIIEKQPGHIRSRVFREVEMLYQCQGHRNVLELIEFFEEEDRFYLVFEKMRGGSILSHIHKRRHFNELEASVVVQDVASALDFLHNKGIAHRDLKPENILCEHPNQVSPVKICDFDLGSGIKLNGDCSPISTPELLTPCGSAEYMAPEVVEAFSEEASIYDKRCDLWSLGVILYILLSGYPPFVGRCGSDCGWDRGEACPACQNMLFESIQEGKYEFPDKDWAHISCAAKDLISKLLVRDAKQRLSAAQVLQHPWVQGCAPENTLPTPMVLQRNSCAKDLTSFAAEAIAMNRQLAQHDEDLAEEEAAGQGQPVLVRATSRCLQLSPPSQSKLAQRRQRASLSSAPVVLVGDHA
Serine/threonine-protein kinase WNK2 (Homo sapiens), sequence (Q9Y3S1 whole entry, the tested form may be a part): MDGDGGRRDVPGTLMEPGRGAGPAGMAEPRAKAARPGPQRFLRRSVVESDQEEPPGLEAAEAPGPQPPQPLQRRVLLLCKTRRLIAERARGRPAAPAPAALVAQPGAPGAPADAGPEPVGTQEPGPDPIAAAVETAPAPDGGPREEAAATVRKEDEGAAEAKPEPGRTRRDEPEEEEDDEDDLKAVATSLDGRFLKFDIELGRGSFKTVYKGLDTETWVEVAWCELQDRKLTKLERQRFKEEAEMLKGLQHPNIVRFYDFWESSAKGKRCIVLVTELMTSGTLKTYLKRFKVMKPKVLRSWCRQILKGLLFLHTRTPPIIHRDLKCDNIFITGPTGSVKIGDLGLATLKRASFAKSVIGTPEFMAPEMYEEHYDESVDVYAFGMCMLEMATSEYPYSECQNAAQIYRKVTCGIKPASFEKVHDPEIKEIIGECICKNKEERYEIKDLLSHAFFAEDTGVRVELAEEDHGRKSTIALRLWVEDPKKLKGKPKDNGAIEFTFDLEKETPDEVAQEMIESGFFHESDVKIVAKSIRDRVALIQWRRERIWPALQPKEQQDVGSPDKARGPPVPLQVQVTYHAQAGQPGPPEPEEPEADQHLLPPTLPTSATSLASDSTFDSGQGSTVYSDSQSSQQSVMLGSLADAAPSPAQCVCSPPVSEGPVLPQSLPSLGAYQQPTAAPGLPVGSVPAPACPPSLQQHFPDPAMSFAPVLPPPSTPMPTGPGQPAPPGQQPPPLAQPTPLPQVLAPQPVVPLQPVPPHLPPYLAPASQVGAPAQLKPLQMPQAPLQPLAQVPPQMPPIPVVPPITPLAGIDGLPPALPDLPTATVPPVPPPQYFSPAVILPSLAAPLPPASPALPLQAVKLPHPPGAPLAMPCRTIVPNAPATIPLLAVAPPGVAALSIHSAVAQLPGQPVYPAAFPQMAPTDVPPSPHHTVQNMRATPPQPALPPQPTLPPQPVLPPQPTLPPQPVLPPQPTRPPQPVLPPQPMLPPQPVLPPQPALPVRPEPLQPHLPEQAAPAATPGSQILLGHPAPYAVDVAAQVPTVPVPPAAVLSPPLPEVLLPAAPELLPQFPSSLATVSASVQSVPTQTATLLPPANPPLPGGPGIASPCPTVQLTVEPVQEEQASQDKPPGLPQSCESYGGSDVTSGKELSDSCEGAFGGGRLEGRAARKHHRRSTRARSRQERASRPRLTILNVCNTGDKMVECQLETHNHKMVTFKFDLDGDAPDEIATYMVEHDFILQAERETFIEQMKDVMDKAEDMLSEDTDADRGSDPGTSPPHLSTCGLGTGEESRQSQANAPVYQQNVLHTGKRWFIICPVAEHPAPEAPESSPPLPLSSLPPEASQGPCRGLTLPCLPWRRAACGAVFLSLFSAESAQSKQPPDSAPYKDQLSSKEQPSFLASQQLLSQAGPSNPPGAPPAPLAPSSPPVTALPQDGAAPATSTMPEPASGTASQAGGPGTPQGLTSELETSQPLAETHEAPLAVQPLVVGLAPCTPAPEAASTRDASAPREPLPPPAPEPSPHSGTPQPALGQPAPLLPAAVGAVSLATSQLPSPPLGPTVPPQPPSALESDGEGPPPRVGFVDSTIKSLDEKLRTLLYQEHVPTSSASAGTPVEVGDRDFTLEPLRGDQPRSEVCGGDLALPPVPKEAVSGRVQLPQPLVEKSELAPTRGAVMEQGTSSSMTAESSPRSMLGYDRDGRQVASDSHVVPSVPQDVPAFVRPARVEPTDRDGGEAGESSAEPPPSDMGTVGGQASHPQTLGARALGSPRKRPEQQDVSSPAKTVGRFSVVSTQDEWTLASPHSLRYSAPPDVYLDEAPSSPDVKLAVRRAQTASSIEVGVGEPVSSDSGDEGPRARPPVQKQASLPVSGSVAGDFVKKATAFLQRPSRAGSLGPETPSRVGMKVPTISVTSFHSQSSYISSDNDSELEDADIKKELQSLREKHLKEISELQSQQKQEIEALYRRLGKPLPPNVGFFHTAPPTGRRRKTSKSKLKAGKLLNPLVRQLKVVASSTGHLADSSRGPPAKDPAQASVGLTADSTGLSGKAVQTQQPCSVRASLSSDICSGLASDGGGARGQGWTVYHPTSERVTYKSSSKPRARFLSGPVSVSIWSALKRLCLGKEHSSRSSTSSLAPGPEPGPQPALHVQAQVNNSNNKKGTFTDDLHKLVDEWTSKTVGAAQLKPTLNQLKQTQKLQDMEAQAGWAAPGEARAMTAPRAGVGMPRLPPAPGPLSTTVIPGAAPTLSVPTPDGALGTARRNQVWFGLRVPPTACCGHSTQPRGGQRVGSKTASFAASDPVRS
5'-AMP-activated protein kinase catalytic subunit alpha-1 (Homo sapiens), sequence (Q13131 whole entry, looked up, the tested form may be a part): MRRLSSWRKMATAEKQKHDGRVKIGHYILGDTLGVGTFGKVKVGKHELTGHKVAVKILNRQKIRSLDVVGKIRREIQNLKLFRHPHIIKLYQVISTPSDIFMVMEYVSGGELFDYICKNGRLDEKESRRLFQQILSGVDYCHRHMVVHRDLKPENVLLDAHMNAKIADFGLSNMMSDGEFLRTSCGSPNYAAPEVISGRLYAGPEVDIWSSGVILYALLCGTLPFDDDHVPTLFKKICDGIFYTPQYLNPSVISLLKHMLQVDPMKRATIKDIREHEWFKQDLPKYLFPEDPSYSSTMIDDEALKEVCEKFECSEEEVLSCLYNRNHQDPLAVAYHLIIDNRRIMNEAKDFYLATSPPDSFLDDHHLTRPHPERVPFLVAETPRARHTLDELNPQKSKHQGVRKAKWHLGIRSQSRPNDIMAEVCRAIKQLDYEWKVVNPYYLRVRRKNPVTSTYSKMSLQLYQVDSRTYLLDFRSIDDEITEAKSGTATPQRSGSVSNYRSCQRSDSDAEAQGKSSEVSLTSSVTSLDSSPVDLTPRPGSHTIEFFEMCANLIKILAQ

For `C=CC(=O)Nc1ccccc1Nc1nc(Nc2ccc(N3CCN(C)CC3)cc2)ncc1C(=O)Nc1c(C)cccc1Cl`, the Activity in experiment [1] came to 93%; in [2] it was 90%; in experiment [3] it was 64%; in [4] it was 100%; in [5], 100%; in [6], 74%. Further, the Activity worked out at 100% in [7]; 100% in experiment [8]; 92% in [9]; 88% in experiment [10]; 100% in experiment [11]; 89% in [12]. Also, the Activity is 75% in experiment [13]; 100% in experiment [14]; 98% in experiment [15]; 100% in [16]; 97% in experiment [17]; 100% in experiment [18]. Also, the inhibition entry in the experiment on Mus musculus was “Active”.

The values above are taken from ChEMBL document CHEMBL4354843, “Structure-Based Design of a Potent and Selective Covalent Inhibitor for SRC Kinase That Targets a P-Loop Cysteine” (J Med Chem, 2020).
